PRMT1 inh: inhibitors of human PRMT1; recombinant PRMT1, activity-based probe fluorescence polarization; inhibition, % at 2.79 µM; Q99873; 370,000 tested, 1.3% active;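 active = inhibition above about 21% made by adding two undisclosed values, limit read from the data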
Target sequence (Q99873 whole entry, looked up): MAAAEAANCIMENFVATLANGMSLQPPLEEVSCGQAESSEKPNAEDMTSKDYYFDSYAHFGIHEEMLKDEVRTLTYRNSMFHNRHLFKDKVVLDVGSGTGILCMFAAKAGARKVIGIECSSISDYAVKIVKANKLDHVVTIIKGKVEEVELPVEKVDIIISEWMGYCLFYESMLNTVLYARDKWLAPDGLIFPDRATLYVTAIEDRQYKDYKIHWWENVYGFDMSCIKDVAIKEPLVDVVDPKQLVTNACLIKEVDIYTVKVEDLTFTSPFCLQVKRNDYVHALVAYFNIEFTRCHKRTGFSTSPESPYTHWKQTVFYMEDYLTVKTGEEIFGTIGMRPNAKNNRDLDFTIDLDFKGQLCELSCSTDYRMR
HTRA1 inhibitor: blocks human HTRA1 serine peptidase; AID 504803; Q92743; 340,000 tested, 0.5% active; inhibition, % at 5.96 µM; recombinant HTRA1, FP-rhodamine activity-based probe, fluorescence polarization; in the data active = inhibition above about 36%;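 note: 0% = enzyme with DMSO and 100% = wells lacking enzyme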
PAD4 FP inh: inhibitors of human PAD4; Q9UM07; recombinant PAD4, RCA probe fluorescence polarization; inhibition, % at 6.36 µM; 330,000 tested, 0.41% active; AID 485272;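 active = percent inhibition above a cutoff equal to the mean of all tested compounds plus 3 SD, cut at about 15% in these data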;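 note: 0% = PAD4 with RCA probe and DMSO and 100% = probe without PAD4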
TCR CD3 inh: inhibitors of human TCR-CD3 interaction. TAMRA-labeled TCR probe fluorescence, biochemical. 360,000 tested, 0.37% active. inhibition, % at 9.4 µM;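 note: recombinant mutant TCR 2C K166C tagged with TAMRA read by polarization; 0% = receptor in buffer alone and 100% = receptor with positive control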
ABHD4 inh: ABHD4 (mouse) inhibition, primary FP screen. Q8VD66. purified mABHD4, FP-Rh probe fluorescence polarization. inhibition, % at 8.92 µM. 370,000 tested, 0.54% active. AID 720543;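 active = inhibition exceeding the mean over every tested compound plus 3 SD, cut at about 30% in these data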;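 note: 0% = plate median of compound wells and 100% = S159A mutant with DMSO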
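Assay system: Wild-type mouse ABHD4 protein | Medium: HEPES pH 7.0 buffer, 150 mM NaCl, 0.01% Pluronic F-127 | Incubation: Enzyme–compound pre-incubation 45 min, then probe 60 min, both 25 °C | Technique: Fluorescence polarization with parallel and perpendicular emission, 525/598 nm | Evaluation: % inhibition of FP-Rh probe binding versus controls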
SIAE inh: blocks human sialic acid acetylesterase; Q9HAT2; SIAE FP-Rh probe binding, fluorescence polarization; inhibition, % at 9.66 µM; 370,000 tested, 0.69% active; AID 1053197;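 active = inhibition above a cutoff: mean of compounds within the control limits plus 3 SD of those, cut at about 17% in these data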;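 note: 0% = plate median of compound wells and 100% = probe without SIAE protein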
HTRA1 inh conf: confirmation of human HTRA1 inhibitors; shares compounds with HTRA1 inhibitor; inhibition, % at 5.96 µM; recombinant HTRA1, FP-rhodamine activity-based probe, fluorescence polarization; 1,600 tested, 66% active;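 active = mean inhibition over three repeats above a set limit taken from the earlier primary screen, cut at about 37% in these data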;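 note: 0% = HTRA1 with DMSO and 100% = wells lacking HTRA1; inhibitors block probe binding so polarization drops and inhibition rises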
BSA probe FL: counter-screen for TCR-CD3 interaction inhibitors: BSA probe. 1,200 tested, 10% active. TAMRA-labeled BSA probe fluorescence counterscreen. inhibition, % at 9.4 µM. shares compounds with TCR CD3 inh; in the data active = inhibition above about 23%;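 note: 0% = buffer low control and 100% = reference high control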
TCR-CD3 conf: confirmation of human TCR-CD3 interaction inhibitors | TAMRA-labeled TCR probe fluorescence binding assay | 1,200 tested, 48% active | inhibition, % at 9.4 µM | shares compounds with TCR CD3 inh | AID 652036
The depositor's hits bear a star; nt = no result shown. Most compounds without a hit are left out; they make up all but 2.9% or so of the library. Cut-off read from the data, not from the text of the source, unless noted: active = inhibition above about 19%; inactive = the rest.

SMILES	PRMT1 inh	HTRA1 inhibitor	PAD4 FP inh	TCR CD3 inh	ABHD4 inh	SIAE inh	HTRA1 inh conf	BSA probe FL	TCR-CD3 conf
N#CCC[C@@H]1CC[C@]2(CCCN(C(=O)c3ccco3)C2)O1	-9	nt	nt	nt	-1	2	nt	nt	nt
Cc1cc(SCC(=O)c2ccc(O)c(O)c2)n2nc(C)c(-c3ccccc3)c2n1	3	56*	-2	25*	24	5	65*	-2	48*
CCN(CC)S(=O)(=O)c1ccc(Cl)c(C(=O)Nc2nncs2)c1	0	-6	-6	0	3	-6	nt	nt	nt
COc1ccc(-c2nnc(SCc3c(F)cccc3F)n2N)cc1	2	nt	nt	nt	4	-4	nt	nt	nt
Cc1ccc(N2C(=O)CC(N3CCN(c4ccc(F)cc4)CC3)C2=O)c(C)c1 (stereo not given)	7	6	0	1	4	0	nt	nt	nt
Cc1ccc(/C=C2\SC(=S)N(CCCC(=O)NNC(=O)c3ccccc3O)C2=O)cc1	-3	37*	1	33*	9	8	53*	-3	22*
Cc1ccc(NC(=O)CCCN2C(=O)/C(=C/C=C/c3ccccc3)SC2=S)cc1	-1	-37	-38	1	-4	-2	nt	nt	nt
Cc1ccc2nc(-c3cc(N)cc(N)c3)oc2c1	-4	37*	-9	0	16	0	22	nt	nt
O=C(Cc1nnc(NC(=O)c2ccccc2)s1)N/N=C\c1ccc(O)c(O)c1	5	43*	-2	34*	28	6	48*	-11	33*
COc1cc(CNc2ccc(N3CCCC3)cc2)ccc1OCc1ccccc1F	nt	40*	-12	nt	nt	nt	18	nt	nt
Oc1ccc(/C=N/Nc2ncnc3c2ncn3Cc2ccccc2)cc1O	0	49*	4	53*	29	2	50*	-4	46*
COC(=O)Cc1nnn2c1[C@@H](C)[C@@H](c1ccccc1Br)OC[C@H](C)C2	-2	nt	nt	6	5	2	nt	nt	nt
O=C(O)c1ccc(N=N/C(=N\Nc2ccc(C(=O)O)cc2)c2ccccc2)cc1	0	10	1	10	25	-10	nt	nt	nt
CN(CCOC(=O)c1cc2ccccc2o1)C1CN(Cc2cn(Cc3ccccc3C(F)(F)F)nn2)S(=O)(=O)C1 (stereo not given)	6	nt	nt	nt	-15	-3	nt	nt	nt
CN(C)S(=O)(=O)N1C(=O)c2ccccc2C1=O	-2	4	4	-4	-5	-4	nt	nt	nt
O=C(O)COc1ccccc1C=NNC(=O)Cc1cc(=O)[nH][nH]1	3	nt	nt	nt	2	6	nt	nt	nt
CC1=Nc2cccc3cccc(c23)N1	7	42*	-1	39*	26	12	18	45*	23*
C/C(=N\NC(=O)c1ccc(-c2ccccc2)cc1)C1C(=O)c2ccccc2C1=O	-3	36*	-2	29*	22	9	58*	-7	38*
Cc1nc(SCC(N)=O)[nH]c(=O)c1C	0	nt	nt	nt	4	-2	nt	nt	nt
COc1ccc(-c2cc(=O)oc3c(O)c(O)ccc23)cc1	9	73*	7	21*	27	-1	86*	-2	14
CCOC(=O)[C@@]12CN(C(=O)OC(C)(C)C)CC=C1N(Cc1ccc(OC)cc1)C(=O)[C@H]2CC(=O)NCCc1ccccc1OC	-5	nt	nt	nt	1	7	nt	nt	nt
COC(=O)[C@]12C[C@H](CC(=O)NCCC(C)C)C(=O)N(CCC3=CCCCC3)C1=C[C@H](C1CCCC1)O[C@@H]2C	4	nt	nt	nt	0	-2	nt	nt	nt
O=C(NC(=S)NNC(=O)c1ccccc1O)c1cccnc1	3	49*	-1	29*	12	1	63*	-2	31*
COc1cccc(-c2nnc(-c3ccc4ccccc4c3)o2)c1	-5	-25	nt	-4	-34	-59	nt	nt	nt
Nn1c(SCC(=O)Nc2ccc(OCc3ccccc3)cc2)nnc1-c1cc(-c2ccccc2)n[nH]1	-4	nt	nt	nt	-2	-1	nt	nt	nt
SMILES	PRMT1 inh	HTRA1 inhibitor	PAD4 FP inh	TCR CD3 inh	ABHD4 inh	SIAE inh	HTRA1 inh conf	BSA probe FL	TCR-CD3 conf
CCOC(=O)c1c(C)oc2c1c(C=NCc1ccccn1)c(O)c1ccccc12	21*	43*	nt	1	34*	18*	60*	nt	nt
Cc1cc(C)c(C)c(S(=O)(=O)N2CCC(C(=O)NNC(=O)c3ccccc3O)CC2)c1C	1	46*	3	32*	7	0	48*	-6	22*
O=C1Nc2cc(S(=O)(=O)N3CCCC3)ccc2N2CCCC12 (stereo not given)	1	-8	-8	3	-2	-23	nt	nt	nt
COc1cccc(/C=C2/SC(=S)N(CC(=O)NNC(=O)c3ccccc3O)C2=O)c1	7	46*	-37	25*	-6	-81	8	-6	46*
CN(C)c1ccc(Cc2cc3c(O)ccc(O)c3cc(Cc3ccc(N(C)C)cc3)c2=O)cc1	79*	84*	nt	43*	83*	56*	72*	17	38*
Clc1ccc(-c2nnc(SCc3cccc4ccccc34)n2Cc2ccco2)cc1	3	nt	nt	nt	-17	-6	nt	nt	nt
CCc1ccc(CNCC(=O)N2CCC3(CC2)OCCO3)s1	-6	nt	nt	nt	-1	9	nt	nt	nt
CCCCCCCCCCCCCCCC[N+](C)(C)Cc1ccc(F)cc1	-1	64*	nt	4	44*	-4	64*	nt	nt
CC1(C)Cc2c(C#N)c(N)n(-c3ccccc3)c(=S)c2CO1	6	nt	2	-5	11	2	nt	nt	nt
COC(=O)[C@]12C[C@H](CC(=O)NCc3cccc4ccccc34)C(=O)N(Cc3ccco3)C1=C[C@H](C(C)(C)C)O[C@@H]2C	2	nt	nt	nt	-10	1	nt	nt	nt
CC(C)(C)c1ccc(-c2nnc(SCC(=O)Nc3cccc4ccccc34)n2Cc2ccco2)cc1	-1	nt	nt	nt	-18	-13	nt	nt	nt
O=C(CCN1C(=O)/C(=C/c2ccccc2Cl)SC1=S)NNC(=O)c1ccccc1O	-3	55*	-8	43*	-2	-2	70*	3	34*
C/C(=N\NC(=O)c1cc2ccccc2cc1O)c1ccc2c(c1)OCO2	-1	42*	0	1	13	-10	7	nt	nt
O=C(CSc1nc2ccccc2c(=O)[nH]1)c1ccc(O)c(O)c1	23*	43*	-1	32*	34*	1	43*	-19	34*
O=C(CCN1CCN(c2ccccc2)CC1)N/N=C/c1ccc(O)c(O)c1O	23*	47*	nt	30*	24	12	37*	-5	24*
O=C(N/N=C/c1ccc(O)c(O)c1)N/N=C/c1ccc(O)c(O)c1	24*	38*	nt	65*	27	-12	19	-13	81*
C=CCn1c(SCC(=O)c2ccc(O)c(O)c2)nnc1-c1cccc(OC)c1	3	38*	4	20*	25	1	67*	-7	17
COc1ccccc1Nc1ccc(N)cc1	0	68*	-1	2	24	10	56*	nt	nt
COc1ccc2nc(C)cc(SCC(=O)N/N=C/c3ccc(O)c(O)c3)c2c1	6	38*	6	40*	18	-5	59*	-15	71*

Source: PubChem BioAssay (The Scripps Research Institute Molecular Screening Center)
